Results: paper PMC11567926 (Current Research in Food Science, 2024)
Residues, ends and D or L forms follow the SMILES beside them.

Columns and labels:
Caco-2 cell monolayer = Caco-2 cell monolayer transmembrane transport; type: in vitro ADME, human; conditions: 4 mM, 120 min
Summary of the method: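 Caco-2 cells seeded at 2 × 10^5 cells/mL on the apical side of 0.4 μm-pore Transwells and cultured 21 days to a differentiated monolayer; TEER over 350 Ω cm2 required. Both sides washed twice and equilibrated 30 min in HBSS. Peptide added apically, HBSS basolaterally, 120 min in incubator. AP and BL liquids analysed by RP-HPLC (1 mL/min, 30 °C column, 220 nm).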

DPP-IV [1] = target: T1, DPP-IV (Homo sapiens, UniProt P27487); test: cell-based
DPP-IV [2] = target: T1, DPP-IV; test: in vitro DPP-IV inhibitory activity; type: biochemical; conditions: synthesized peptides, in vitro enzyme assay
Summary of the method: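 Human DPP-IV (0.1 U/mL) and Gly-Pro-p-nitroanilide (2 mmol/L) solutions made in 100 mmol/L Tris-HCl, pH 8.0. Substrate and sample preincubated 10 min at 37 °C under subdued light. Enzyme then added and incubated 1 h at 37 °C. Stopped with 1 mol/L sodium acetate, pH 4.0, and absorbance read at 405 nm. Inhibition calculated from sample, sample-blank, control and blank absorbances.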

Caco-2 cells [3] = test: Caco-2 cell viability, MTT colorimetric assay; type: cell-based, human; conditions: 8 mM peptide, 4 h
Summary of the method: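 Caco-2 cells grown in DMEM with 10% FBS and 1% penicillin-streptomycin at 37 °C, 5% CO2. Seeded at 5 × 10^4 cells/well and incubated 24 h. Medium replaced with peptide at 0.5, 1, 2, 4 or 8 mM for 4 h, 6 replicates per sample. MTT solution (5 mg/mL) added for 4 h, formazan dissolved in DMSO with ~15 min shaking, OD read at 490 nm.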

Caco-2 cells [4] = conditions: 4 mM; ref Mu et al., 2024; cited from earlier work
glucose metabolism = conditions: 300 mg/kg, OGTT normal rats; ref Uenishi et al. (2012); cited from earlier work

T1 sequence (P27487 whole entry): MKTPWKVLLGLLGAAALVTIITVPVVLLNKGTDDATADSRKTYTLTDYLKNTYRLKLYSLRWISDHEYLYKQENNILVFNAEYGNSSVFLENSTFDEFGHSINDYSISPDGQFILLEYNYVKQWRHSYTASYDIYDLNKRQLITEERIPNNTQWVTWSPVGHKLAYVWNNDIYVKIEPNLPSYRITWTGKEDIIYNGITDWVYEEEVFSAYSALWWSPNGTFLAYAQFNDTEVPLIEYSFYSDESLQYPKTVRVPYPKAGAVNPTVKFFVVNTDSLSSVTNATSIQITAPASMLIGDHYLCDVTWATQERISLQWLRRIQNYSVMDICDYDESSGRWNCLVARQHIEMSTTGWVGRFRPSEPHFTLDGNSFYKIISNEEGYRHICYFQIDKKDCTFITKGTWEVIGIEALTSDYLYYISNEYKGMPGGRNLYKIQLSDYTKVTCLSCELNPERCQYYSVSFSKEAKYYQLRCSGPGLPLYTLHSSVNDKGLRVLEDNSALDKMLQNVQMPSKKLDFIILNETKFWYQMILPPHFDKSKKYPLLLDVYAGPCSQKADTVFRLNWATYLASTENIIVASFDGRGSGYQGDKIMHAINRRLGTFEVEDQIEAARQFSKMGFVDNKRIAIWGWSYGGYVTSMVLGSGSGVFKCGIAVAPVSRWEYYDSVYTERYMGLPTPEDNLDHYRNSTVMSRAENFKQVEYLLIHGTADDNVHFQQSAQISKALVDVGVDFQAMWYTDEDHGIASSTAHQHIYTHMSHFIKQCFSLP

CC(C)[C@H](N)C(=O)N1CCC[C@H]1C(=O)N[C@@H](Cc1ccccc1)C(=O)N[C@@H](Cc1c[nH]c2ccccc12)C(=O)N[C@@H](C)C(=O)O [VPFWA] (H-VPFWA-OH; N-terminus and C-terminus assumed)
passage through the Caco-2 cell monolayer (Caco-2 cell monolayer; AP to BL): pass through the Caco-2 cell monolayer intact
chromatographic peak in the BL-side samples (Caco-2 cell monolayer; RP-HPLC): smallest peak
IC50 (DPP-IV [1]): 325 ± 8.4 µM
IC50 (DPP-IV [2]): 251 ± 12.8 µM
survival rates of Caco-2 cells (Caco-2 cells [3]): 76.03 ± 1.08%

LDATDMVALVG
damage to cell viability of Caco-2 cells (Caco-2 cells [4]): least damage to cell viability

LPQNIPPL
glucose metabolism (glucose metabolism): improved glucose metabolism
plasma insulin levels (glucose metabolism): significantly reduced plasma insulin levels

SPVAEVPFLR
damage to cell viability of Caco-2 cells (Caco-2 cells [4]): least damage to cell viability
